Hits are enriched below; roughly 2.3% of the tested compounds scored in any of these assays.
TRPC4 agonist: opens the mouse TRPC4 cation channel | Q9QUQ5 | HEK293 TRPC4beta/mu-opioid, Fluo4 calcium fluorescence; active compounds read high | B-score at 10 µM | 310,000 compounds, 0.49% hits | AID 2237;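 active means B-score above 5 SD of library B-scores, and initial fluorescence ratio not above library mean plus 5 SD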;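 further: positive B-score marks a calcium rise read as TRPC4 activation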
Target sequence (Q9QUQ5 whole entry, looked up): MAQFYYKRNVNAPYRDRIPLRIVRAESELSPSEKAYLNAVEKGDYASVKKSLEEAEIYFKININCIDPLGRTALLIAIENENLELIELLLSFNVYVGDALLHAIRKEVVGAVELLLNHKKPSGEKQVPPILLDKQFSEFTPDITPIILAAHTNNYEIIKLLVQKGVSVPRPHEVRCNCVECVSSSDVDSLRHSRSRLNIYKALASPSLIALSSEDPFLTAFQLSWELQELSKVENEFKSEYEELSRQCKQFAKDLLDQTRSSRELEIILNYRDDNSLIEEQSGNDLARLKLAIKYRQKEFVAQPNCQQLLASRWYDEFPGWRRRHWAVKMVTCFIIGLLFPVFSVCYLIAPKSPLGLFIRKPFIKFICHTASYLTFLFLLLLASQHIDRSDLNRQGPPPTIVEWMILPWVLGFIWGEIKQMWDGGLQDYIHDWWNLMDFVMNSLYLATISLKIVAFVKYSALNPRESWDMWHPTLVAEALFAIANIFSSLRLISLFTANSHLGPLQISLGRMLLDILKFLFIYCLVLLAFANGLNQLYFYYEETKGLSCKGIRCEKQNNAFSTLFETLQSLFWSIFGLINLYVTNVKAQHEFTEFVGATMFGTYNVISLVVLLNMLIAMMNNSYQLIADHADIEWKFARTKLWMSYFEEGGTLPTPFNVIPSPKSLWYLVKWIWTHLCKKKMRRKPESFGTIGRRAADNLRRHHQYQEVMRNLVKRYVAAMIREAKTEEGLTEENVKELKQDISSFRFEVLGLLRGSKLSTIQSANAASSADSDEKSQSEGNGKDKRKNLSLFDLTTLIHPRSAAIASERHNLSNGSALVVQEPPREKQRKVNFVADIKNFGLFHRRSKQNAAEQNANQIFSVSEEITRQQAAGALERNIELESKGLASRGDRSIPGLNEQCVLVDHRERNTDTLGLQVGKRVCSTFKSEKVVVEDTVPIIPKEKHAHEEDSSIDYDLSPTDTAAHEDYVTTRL
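Incubation: 45 min room-temperature Fluo4 loading, 110 s read / System: HEK293 cells stably co-expressing mouse TRPC4beta and mu-opioid receptor / Signal: Fluo4 fluorescence, kinetic / Control set: buffer (low) and maximal DAMGO (high) / Measure: integrated baseline-normalised fluorescence ratio, converted to per-well B score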
TRPC4 potent: allosterically enhances the mouse TRPC4 cation channel. Q9QUQ5. HEK293 TRPC4beta/mu-opioid, DAMGO EC20, Fluo-4 Ca2+ flux; active compounds read high. B-score at 10 µM. 310,000 compounds, 0.42% hits;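 active means B-score of calcium response area above 5 SD of library B-scores, with initial fluorescence ratio within 5 SD of library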;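 further: B-score of integrated fluorescence ratio over time as area under calcium response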
TRPC6 act: mouse TRPC6 channel activation. 310,000 compounds, 0.13% hits. HEK293-TRPC6 membrane potential dye fluorescence; active compounds read high. B-score at 10 µM. AID 2550. Q61143;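 active means B-score of the integrated fluorescence ratio above library mean plus 3 SD, and starting fluorescence ratio within library mean plus 5 SD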;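 further: higher score means more depolarization so channel activation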
TRPC4 inh: blocks the mouse TRPC4 cation channel; Q9QUQ5; HEK293 TRPC4beta/mu-opioid, DAMGO-evoked Fluo4 calcium flux; active compounds read low; B-score at 10 µM; 300,000 compounds, 0.39% hits; AID 2247;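 active means B-score over 3 SD under the library average, no early fluorescence shift, positive overall ratio signal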
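Material: HEK293 cells with stable TRPC4beta plus mu-opioid receptor expression; probe or stimulus: DAMGO in two steps, submaximal then maximal; technique: Fluo4 calcium fluorescence by kinetic imaging, 5 s 1 Hz baseline; measure: integrated fluorescence ratio relative to baseline, converted to per-well B score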
TRPC6 inhibitor: inhibitors of mouse TRPC6 channel; HEK293-TRPC6, membrane potential dye, ACh-evoked depolarization; active compounds read low; B-score at 10 µM; Q61143; 310,000 compounds, 1.1% hits;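 active means B-score under library mean minus 3 SD, initial fluorescence not abnormally high, positive integrated signal ratio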;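 further: B-score derived from integrated fluorescence ratio over the kinetic read; more negative B-score means stronger inhibition of depolarization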
TRPC4 sel inh 2: second check of whether TRPC6 inhibitors also affect mouse TRPC4; inhibition, % at 10 µM; shares compounds with TRPC6 inhibitor; 920 compounds, 42% hits; HEK293 TRPC4/MOR, membrane potential dye fluorescence; channel activated by saturating DAMGO dose;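 active means compounds whose fluorescence signal differed from control wells by over 3 SD, either direction, in both duplicate plates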
TRPC4 spec: mouse TRPC4 off-target activity of TRPC6 inhibitors; shares compounds with TRPC6 inhibitor; HEK293 TRPC4/mu-opioid, membrane potential fluorescence; activity change, negative = inhibition, % at 10 µM; 920 compounds, 61% hits; AID 2777;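 active means rise or fall in signal beyond 3 SD of buffer-only wells in both replicate plates, either sign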;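 further: integrated kinetic ratio of fluorescence range over baseline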
HEK293 MPD ctr 2-1: parental HEK293 nonspecific activity of TRPC6 inhibitors, second screen; 920 compounds, 31% hits; signal change vs control, % at 10 µM; parental HEK293 membrane potential dye fluorescence; maximal acetylcholine challenge after compound addition; shares compounds with TRPC6 inhibitor;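 active means membrane potential signal moving either way by over 3 SD of the maximum-effect control, in both duplicate plates, meaning non-specific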
HEK293 MPD ctr-1: parental HEK293 nonspecific activity of TRPC6 inhibitors. membrane potential signal change, % at 10 µM. parental HEK293 membrane potential dye fluorescence. shares compounds with TRPC6 inhibitor. 920 compounds, 60% hits;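 active means membrane potential signal shifting up or down by more than 3 SD of buffer-only wells, on both duplicate plates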
HEK293 MPD ctr-2: parental HEK293 nonspecific activity of TRPC6 modulators; 2,400 compounds, 51% hits; membrane potential dye fluorescence; membrane potential signal change, % at 10 µM; AID 488924; shares compounds with TRPC6 inhibitor;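 active means membrane potential signal moves up or down beyond 5 SD from buffer-only wells, on both duplicate plates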
HEK293 MPD ctr 2-2: parental HEK293 nonspecific activity of TRPC6 modulators, second screen | shares compounds with TRPC6 inhibitor | membrane potential dye fluorescence; after compound, maximal acetylcholine stimulation | inhibition, % at 10 µM | 2,400 compounds, 14% hits;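 active means membrane potential signal drops by more than 5 SD from the mean control signal, in both duplicate plates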;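 further: plate controls were acetylcholine ECmax control wells for no effect and buffer only wells for full effect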
TRPC4/MOR mod: mouse TRPC4 off-target activity of TRPC6 modulators; shares compounds with TRPC6 inhibitor; HEK293 TRPC4/mu-opioid, membrane potential fluorescence; percent change from control (negative = decrease, positive = increase), % at 10 µM; 2,400 compounds, 69% hits;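 active means membrane potential signal moved up or down beyond 5 SD of buffer control wells, in both duplicate plates, actives on both sides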;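 further: plate controls were assay buffer wells for no effect and DAMGO maximal-effect wells for full effect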
TRPC4/MOR inh 2: second check of whether TRPC6 modulators also affect mouse TRPC4. AID 488928. 2,400 compounds, 55% hits. inhibition, % at 10 µM. shares compounds with TRPC6 inhibitor. HEK293 TRPC4/mu-opioid, membrane potential dye fluorescence; stimulated with maximal-effect DAMGO;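 active means drop in membrane potential signal beyond 5 SD of the control wells in both duplicate plates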;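 further: TRPC4 counter screen for TRPC6 hits run under conditions tuned for TRPC6 not TRPC4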
TRPC6 inh conf: mouse TRPC6 inhibitor confirmation | shares compounds with TRPC6 inhibitor | HEK293-TRPC6, membrane potential dye, ACh-evoked depolarization | inhibition, % at 10 µM | 3,300 compounds, 43% hits;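 active means fluorescence ratio falls more than 5 SD below the full-stimulation control mean, in both duplicate runs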;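 further: integrated fluorescence ratio of peak minus minimum over baseline after agonist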
TRPC6 act confirm: confirmation of mouse TRPC6 activators; AID 488961; HEK293-TRPC6 membrane potential dye fluorescence, FDSS; shares compounds with TRPC6 inhibitor; 2,800 compounds, 11% hits; activation, % at 10 µM;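 active means ratio signal rise beyond 5 SD above unstimulated control wells' mean, seen in both duplicate runs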;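 further: plate controls were buffer EC0 wells for no effect and acetylcholine ECmax response for full effect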
* marks the source's active call; other numbers are inactive results; i = inactive; x = no result given; + = active, no number.

SMILES | TRPC4 agonist | TRPC4 potent | TRPC6 act | TRPC4 inh | TRPC6 inhibitor | HEK293 MPD ctr-2 | HEK293 MPD ctr 2-2 | TRPC4/MOR mod | TRPC4/MOR inh 2 | TRPC6 inh conf | TRPC6 act confirm | others
COc1ccc2c(c1)c(C(O)CN1CCN(Cc3ccc4c(c3)OCO4)CC1)c(C)n2C (centres undefined) | i | i | i | i | -6.3* | i | i | -9.5%* | 67.5%* | 52.0%* | i
O=C(CN1CCN(C(c2ccccc2)c2ccccc2)CC1)NCc1ccccc1 | i | i | i | i | -5.49* | i | i | i | i | i | i
CCOC(=O)N1CCN(S(=O)(=O)c2ccc(OCC)c3ccccc23)CC1 | i | i | i | i | -7.84* | x | x | x | x | i | i | TRPC4 sel inh 2=i;TRPC4 spec=i;HEK293 MPD ctr 2-1=i;HEK293 MPD ctr-1=i
Cc1ccc(C[n+]2cc(-c3ccc(Cl)cc3)n3c2CCC3)cc1 | i | i | i | -7* | -5.61* | -96.5%* | i | -17.5%* | 30.0%* | i | i
Cc1ccc(S(=O)(=O)N2CCN(C(=O)c3ccccc3Cc3ccccc3)CC2)c(C)c1 | i | i | i | i | i | x | x | x | x | x | x
C=CCNC(=O)N1CCCC(C(=O)c2cccc(OC(C)C)c2)C1 (centres undefined) | i | i | i | i | i | x | x | x | x | x | x
Cc1cc(Br)cc2c(C(=O)NCC3CCCO3)cc(-c3cccs3)nc12 (centres undefined) | i | i | i | i | i | x | x | x | x | x | x
COCCOC(=O)C(C#N)c1nc2ccccc2nc1N1CCN(Cc2ccccc2)CC1 (centres undefined) | i | i | i | i | -6.17* | i | i | i | 36.0%* | i | i
CCOc1ccccc1NC=C1C(=O)OC2(CCCCC2)OC1=O | i | i | i | i | i | x | x | x | x | x | x
CC(=O)c1c(C)nc(-c2ccc(Cl)cc2)nc1NC(=O)C(C)C | i | i | i | i | -6.03* | i | 106.5%* | 18.5%* | i | 71.5%* | x
COc1cccc(NC(=O)c2cc([N+](=O)[O-])ccc2N2CCN(C)CC2)c1 | i | i | i | i | i | x | x | x | x | x | x
CCOC(=O)Cn1c(=O)cc(C)c2cccc(C)c21 | i | i | i | i | i | x | x | x | x | x | x
Cc1cccc(C(=O)OCc2cncs2)c1 | i | i | i | i | i | x | x | x | x | x | x
Cc1ccc(Nc2c(-c3ccc(C)o3)nc3ncccn23)cc1 | i | i | i | i | i | x | x | x | x | x | x
O=C1CCC([N+](=O)[O-])C(c2ccccc2C(F)(F)F)N1 (centres undefined) | i | i | i | i | -5.14* | i | i | i | i | i | i
COc1ccc(N2CCN(c3nccs3)CC2)cc1 | i | i | i | i | i | x | x | x | x | x | x
O=C(/C=C/c1ccccc1)N(c1ccccn1)C1CCCCC1 | i | i | i | i | i | x | x | x | x | x | x
CC(C)(C)N(Cc1ccccc1)C(=O)c1ccc(Cl)cc1[N+](=O)[O-] | i | i | i | i | -6.48* | i | i | i | i | i | i
CS(=O)c1ccccc1-c1nc(-c2cccc(Cl)c2)no1 (centres undefined) | i | i | i | i | -9.76* | x | x | x | x | i | i | TRPC4 sel inh 2=i;TRPC4 spec=i;HEK293 MPD ctr 2-1=i;HEK293 MPD ctr-1=i
CCCn1nc(C(=O)NNC(=O)Cc2ccc(S(=O)(=O)N3CCOCC3)s2)c2ccccc2c1=O | i | i | i | i | i | x | x | x | x | x | x
C/C(=N/NC(=O)c1cc2ccccc2cc1O)C1C(=O)c2ccccc2C1=O | i | i | i | i | i | x | x | x | x | x | x
CCN(CC)CCNc1cc(C)c(C#N)c2nc3ccccc3n12 | i | i | i | i | -10.9* | -411.0%* | 96.5%* | -66.5%* | 62.5%* | 71.0%* | i
N=c1c2c(-c3ccccc3)c(-c3ccccc3)n(Cc3ccco3)c2ncn1CCO | i | i | i | i | -6.6* | 123.0%* | i | 16.5%* | 80.5%* | 43.0%* | x
O=C(NCc1nc2ccccc2[nH]1)C1=C[C@H](c2ccc3c(c2)OCO3)C[C@H](OCc2ccc(CO)cc2)O1 | i | i | i | i | i | x | x | x | x | x | x
CCCCNC(=O)CCn1nc(-c2ccccc2)c2ccccc2c1=O | i | i | i | i | -7.89* | x | x | x | x | i | x | TRPC4 sel inh 2=i;TRPC4 spec=7.5%*;HEK293 MPD ctr 2-1=i;HEK293 MPD ctr-1=5.7%*
COCCNC(=O)c1ccc(CS(=O)(=O)c2ccc(OC)cc2)o1 | i | i | i | i | i | x | x | x | x | x | x
N#Cc1c(NC(=O)c2ccccc2)sc2c1CCCCC2 | i | i | i | i | i | x | x | x | x | x | x

Screening results deposited in PubChem by Johns Hopkins Ion Channel Center.
